Source: PubChem BioAssay (Sanford-Burnham Center for Chemical Genomics)
Scp-1 inhibitor – blocks human Scp-1 phosphatase activity; AID 493091; Recombinant Scp1, phosphopeptide, malachite green phosphate absorbance; Q9GZU7; 340,000 compounds, 0.88% hits; inhibition, % at 20 µM;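 active = inhibition above about 50% at 20 µM, limit read from the data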;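 note: plate controls were DMSO wells with enzyme for no effect and wells lacking enzyme for full effect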
Target sequence (Q9GZU7 76-261 limits assumed): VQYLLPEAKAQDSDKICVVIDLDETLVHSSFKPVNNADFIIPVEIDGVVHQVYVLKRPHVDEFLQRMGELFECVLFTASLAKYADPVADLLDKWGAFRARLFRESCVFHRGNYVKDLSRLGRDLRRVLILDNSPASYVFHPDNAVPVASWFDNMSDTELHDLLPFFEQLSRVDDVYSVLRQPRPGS
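Assay system: SCP-1 catalytic fragment, aa 76-261 | Buffer or medium: Tris acetate buffer pH 5.5 with MgCl2 and Tween-20 | Compound: One concentration, 20 µM, with 1.0% DMSO | Also added: Phospho 17-mer peptide substrate | Signal: Absorbance at 630 nm | Incubation: 45 min enzyme reaction at room temperature | Measure: % inhibition of SCP-1 phosphate liberation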
SUMO1-SIM PPI – SUMO1-SIM interaction modulation. P63165. SUMO1 binding to a labelled peptide, TR-FRET, 1 h. inhibition, % at 20 µM. 360,000 compounds, 0.33% hits. AID 602429; in the data active = inhibition above about 37%
Target sequence (P63165 whole entry, looked up): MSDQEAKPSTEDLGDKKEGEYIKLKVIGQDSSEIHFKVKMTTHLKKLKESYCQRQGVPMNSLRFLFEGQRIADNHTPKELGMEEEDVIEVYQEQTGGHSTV
STEP block – STEP (human) phosphatase inhibition; P54829; recombinant STEP, OMFP fluorogenic substrate, fluorescence; inhibition, % at 20 µM; 360,000 compounds, 0.25% hits; AID 588621;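 active = inhibition at 20 µM, scaled per plate between control wells, above about 37%, limit read from the data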;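 note: 0% = DMSO with enzyme and substrate and 100% = substrate only without enzyme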
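material = STEP tyrosine phosphatase | reagent = fluorogenic phosphatase substrate OMFP at 25 µM final | doses = single compound dose of 20 µM, 1% DMSO final | schedule = 20 min reaction, room temperature, in the dark | measured by = fluorescence, 480/540 nm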
DNMT1 block – DNMT1 (human) enzyme inhibition; P26358; inhibition (reported as % activation of signal), % at 10 µM; AID 588458; DNMT1 molecular beacon, Hinp1I cleavage, fluorescence; 360,000 compounds, 0.83% hits; in the data active = inhibition above about 50%
LMPTP inh – LMPTP (human) inhibition; recombinant LMPTP-A, OMFP fluorogenic substrate, fluorescence intensity; 360,000 compounds, 0.22% hits; P24666; inhibition, % at 20 µM; AID 651560;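 active = compounds that cut the enzyme signal by at least half of the control window in the single-dose screen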;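 note: plate controls were DMSO wells with enzyme plus substrate for no effect and substrate without enzyme for full effect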
Target sequence (P24666 whole entry, looked up): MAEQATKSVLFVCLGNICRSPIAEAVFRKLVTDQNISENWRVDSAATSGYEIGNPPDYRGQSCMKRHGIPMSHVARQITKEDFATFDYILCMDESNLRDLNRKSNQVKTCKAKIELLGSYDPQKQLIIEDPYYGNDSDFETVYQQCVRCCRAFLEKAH
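Material: LMPTP-A; amount: 0.625 nM enzyme; doses: single 20 µM dose; times: reaction 50 min, room temperature, dark; technique: fluorescence intensity of OMFP turnover product; benchmarks: no-enzyme and uninhibited controls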
Scp-1 conf – Scp-1 (human) inhibition, single-dose confirmed; inhibition, % at 20 µM; shares compounds with Scp-1 inhibitor; recombinant SCP-1 catalytic domain, phosphate release, malachite green absorbance; 2,500 compounds, 61% hits;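 note: plate controls were DMSO with enzyme for no effect and buffer wells lacking enzyme for full effect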
Scp-1 MG ctr – interferes with malachite green readout, flagging false Scp-1 hits | Colorimetric interference counterscreen, malachite green absorbance 630 nm | 2,500 tested, under 10 active | apparent inhibition (interference), % at 20 µM | shares compounds with Scp-1 inhibitor | AID 540313;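 note: compounds added after enzyme reaction finished so only phosphate colour detection is probed; plate controls were DMSO wells with completed Scp-1 reaction for no effect and substrate wells lacking enzyme for full effect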
Scp-1 Tm shift – Scp-1 (human) binding by thermal shift. shares compounds with Scp-1 inhibitor. Recombinant SCP1, Sypro Orange thermal shift Tm. thermal shift relative to vanadate control, % at 40 µM. 1,500 compounds, 25% hits. AID 540329;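 active = substances whose mean melting-temperature shift, as a percentage of the reference inhibitor's shift, reaches about 5.3%, limit read from the data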;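 note: 0% = Tm of DMSO wells and 100% = Tm with sodium orthovanadate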
Active calls of the source: *. This is a sample that favours compounds with a hit; in the whole collection about 1.7% have one here.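 Rule for the calls, unless noted: active = inhibition of at least 30% at 20 µM; inactive = the rest.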

Screening NC(=O)NC(=O)COC(=O)c1ccc(OC(F)(F)F)cc1 returned Scp-1 inhibitor 1, SUMO1-SIM PPI -2, STEP block 0, DNMT1 block 2 and LMPTP inh 0.
`CC1=CN2C(=N)/C(=C/c3ccco3)C(=O)N=C2S1` gave Scp-1 inhibitor 6, SUMO1-SIM PPI -17, STEP block -4, DNMT1 block 6 and LMPTP inh 1.
`COc1ccc(OC)c(NC(=O)C2(C)CCN2Cc2ccccc2Cl)c1` (centres undefined) gave SUMO1-SIM PPI 3, STEP block 0, DNMT1 block 7 and LMPTP inh -1.
Screening CCOc1ccc(-c2nn(-c3ccccc3)cc2/C=C2\SC(=S)N(Cc3ccco3)C2=O)cc1 returned Scp-1 inhibitor 1, SUMO1-SIM PPI 1, STEP block 5, DNMT1 block 14 and LMPTP inh 0.
Screening CC1(C(=O)NCc2ccc(C(F)(F)F)cc2)CCN1Cc1ccc(-c2ccccc2)o1 (centres undefined) returned SUMO1-SIM PPI 2, STEP block 3, DNMT1 block 6 and LMPTP inh 2.
For CN(C)S(=O)(=O)c1cccc(C(=O)OCC(=O)Nc2sccc2C(N)=O)c1 the results were Scp-1 inhibitor 57*, SUMO1-SIM PPI 20, STEP block 9, DNMT1 block 9, LMPTP inh 17, Scp-1 conf 4 and Scp-1 MG ctr 0.
For Cc1ccc(C(=O)N/N=C\C=C\c2ccc(Br)cc2)cn1 the results were Scp-1 inhibitor 72*, SUMO1-SIM PPI -19, STEP block 6, DNMT1 block 6, LMPTP inh 1, Scp-1 conf 48*, Scp-1 MG ctr -6 and Scp-1 Tm shift -16.
COc1ccc(/C=C/C(=O)OCC(=O)NCC2CCCO2)cc1 (centres undefined) was read as Scp-1 inhibitor 3, SUMO1-SIM PPI -9, STEP block 1, DNMT1 block 0 and LMPTP inh 0.
`Cc1ccc(-n2nc3c(=O)n(CCCC(=O)NCc4ccco4)nc(C)c3c2C)cc1` gave Scp-1 inhibitor -2, SUMO1-SIM PPI 4, STEP block -2, DNMT1 block 1 and LMPTP inh 0.
`COC(=O)[C@H]1C[C@H](O)CN1S(=O)(=O)c1ccc(Br)cc1F` gave Scp-1 inhibitor 53*, SUMO1-SIM PPI 3, STEP block -3, DNMT1 block 7, LMPTP inh -1, Scp-1 conf -15 and Scp-1 MG ctr -16.
`O=C1CC(c2ccccc2)=C(c2ccccc2)C1c1ccccc1` (centres undefined) gave Scp-1 inhibitor -16, SUMO1-SIM PPI 0, STEP block 1, DNMT1 block 4 and LMPTP inh 3.
O=C(NC(=S)N1CCCCC1)c1csc([N+](=O)[O-])c1 was read as Scp-1 inhibitor -7, SUMO1-SIM PPI -40, STEP block 0, DNMT1 block -6 and LMPTP inh 0.
Screening O=C(NC(=S)Nc1cc(S(=O)(=O)N2CCOCC2)ccc1O)c1ccco1 returned Scp-1 inhibitor -12, SUMO1-SIM PPI 6, STEP block 2, DNMT1 block -1 and LMPTP inh -1.
`N#C/C(=C\c1c(N(Cc2ccccc2)Cc2ccccc2)nc2ccccn2c1=O)C(N)=O` gave Scp-1 inhibitor 56*, SUMO1-SIM PPI -20, STEP block 2, DNMT1 block -3, LMPTP inh 1, Scp-1 conf -13 and Scp-1 MG ctr -9.
For Cc1cccc(C)c1NC(=O)CNC(=O)c1ccc2c(c1)NC(=O)CS2 the results were Scp-1 inhibitor 0, SUMO1-SIM PPI 12, STEP block -2, DNMT1 block 1 and LMPTP inh -3.
`CCn1c(C)[n+](CCOC(C)=O)c2cc(Cl)c(Cl)cc21` gave Scp-1 inhibitor -1, SUMO1-SIM PPI 3, STEP block 1, DNMT1 block 1 and LMPTP inh -2.
Screening COc1ccccc1CNS(=O)(=O)c1ccc2[nH]cc(C(=O)O)c(=O)c2c1 returned Scp-1 inhibitor 55*, SUMO1-SIM PPI 4, STEP block 18, DNMT1 block 86*, LMPTP inh 1, Scp-1 conf 47*, Scp-1 MG ctr -2 and Scp-1 Tm shift 0.
For CC(C)n1nc(C(=O)Nc2ccc(-n3cnnn3)cc2)c2ccccc2c1=O the results were Scp-1 inhibitor -5, SUMO1-SIM PPI -3, STEP block -1, DNMT1 block -3 and LMPTP inh -1.
Screening O=C(/C=C/c1ccco1)NCC(=O)N/N=C/c1ccc([N+](=O)[O-])cc1 returned Scp-1 inhibitor 76*, SUMO1-SIM PPI -15, STEP block 4, DNMT1 block 40, LMPTP inh 38, Scp-1 conf 79*, Scp-1 MG ctr -3 and Scp-1 Tm shift 6.6*.
COc1ccc(-c2ccc(C(=O)NCc3ccc(C(F)(F)F)cc3)c3occc23)c(C)c1 was read as SUMO1-SIM PPI 0, STEP block 3, DNMT1 block -2 and LMPTP inh 6.
`Cc1ccc[n+](CC(=O)Nc2cc(C(F)(F)F)ccc2N2CCOCC2)c1` gave Scp-1 inhibitor 55*, SUMO1-SIM PPI -2, STEP block -4, DNMT1 block 2, LMPTP inh -2, Scp-1 conf -18 and Scp-1 MG ctr -19.
Screening CC(C)c1cc(C(=O)NC2CCCCC2)no1 returned Scp-1 inhibitor 73*, SUMO1-SIM PPI -2, STEP block 0, DNMT1 block 2, LMPTP inh 0, Scp-1 conf -7 and Scp-1 MG ctr -4.
Screening C/C(=N\Nc1ccc(Cl)c(C(=O)O)c1)c1ccc[nH]1 returned Scp-1 inhibitor 73*, SUMO1-SIM PPI 32, STEP block 4, DNMT1 block 6, LMPTP inh 0, Scp-1 conf 59*, Scp-1 MG ctr -13 and Scp-1 Tm shift 17*.
Screening O=C(NCc1ccco1)c1ccc2sc([C@@H]3O[C@H](CO)[C@@H](O)[C@H]3O)nc2c1 returned SUMO1-SIM PPI 1, STEP block 2, DNMT1 block 0 and LMPTP inh 0.
